What was measured:
human beings [1] = conditions: cited from earlier work
human beings [2] = conditions: intravenous infusion of native GLP-2, human beings; cited from earlier work
[3] = Plasma total GLP-2 concentration after subcutaneous GLP-2; assay type: in vivo, human beings; conditions: 1500 μg of GLP-2 subcutaneously
Procedure, shortened: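 Plasma total GLP-2 was measured during the study A visits in healthy men (randomized, single-blind crossover, visits 4 weeks apart). After an overnight fast, subjects received nasoduodenal formula feeding under a pancreatic clamp, then a single subcutaneous GLP-2 dose (1500 ug) or placebo at 9 AM. Sampling continued over the kinetic study.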

healthy men [4] = assay type: in vivo, human beings; conditions: study B
Procedure, shortened: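 Six healthy men were studied in a randomized, single-blind crossover (visits 4 weeks apart). At 7 am they drank a liquid meal containing 120,000 IU retinyl palmitate, with no food thereafter. At 2 pm (T = 0, 7 h post-meal) they received s.c. GLP-2 1500 mcg or placebo, with blood sampled for 3 h. TRL TG, retinyl palmitate and apoB-48 were measured. Incremental AUC over 0–3 h used the T = 0 concentration as baseline.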

healthy men [5] = assay type: in vivo, human beings; conditions: study A
Procedure, shortened: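 Six healthy normoglycemic, normolipidemic men took part in a randomized, single-blind crossover (visits 4 weeks apart). After an overnight fast, liquid mixed-macronutrient formula was infused nasoduodenally for 15 h from 4 AM. A pancreatic clamp (somatostatin, insulin, glucagon, growth hormone) started at 7 AM. At 9 AM came primed constant d3-leucine for 10 h plus s.c. GLP-2 1500 ug or placebo. AUC covered the first 3 h. Multicompartmental modelling gave FCR.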

[6] = GLP-2 1500 mcg s.c. 7 h after meal, N = 6, vs placebo P = .002
[7] = GLP-2 1500 μg s.c. single dose, n = 6, vs placebo P = .03
[8] = GLP-2 1500 μg s.c., n = 6, vs placebo P = .02

## N[C@@H](CC(=O)N1CCn2c(nnc2C(F)(F)F)C1)Cc1cc(F)c(F)cc1F [sitagliptin]
Human beings [1]; acute
  effect on chylomicron production in human beings: acutely reduces chylomicron production

## exenatide
Human beings [1]
  effect on chylomicron secretion in human beings: reduces chylomicron secretion

## glucagon-like peptide-2 [GLP-2]
Human beings [2]
  effect on postprandial plasma TG and free fatty acid (FFA) concentrations: increase
[3]
  GLP-2 concentration at 4 hours relative to the level at 2 hours: approximately half
[3]; 2 and 4 hours after administration
  plasma total GLP-2 concentration compared with placebo: significantly increased
Healthy men [4]
  plasma glucose concentration, GLP-2 vs placebo: no significant difference
Healthy men [4]; [6]
  TRL TG iAUC0-3: 0.28 ± 0.16 mmol/L/h
  TRL retinyl palmitate iAUC0-3: 0.86 ± 0.21 µmol/L/h
Healthy men [4]; GLP-2 1500 mcg s.c. 7 h after meal, n = 5, vs placebo P = .003
  chylomicron (Sf > 400) retinyl palmitate peak concentration at 60 minutes: 0.38 ± 0.06 µmol/L
Healthy men [4]; GLP-2 1500 mcg s.c. 7 h after meal, n = 6, vs placebo P = .04
  TRL apoB-48 iAUC0-3: 1.45 ± 1.72 mg/L/h
Healthy men [4]; GLP-2 1500 mcg s.c. 7 h after meal, vs placebo P = .003
  TRL TG peak increment: 0.42 ± 0.11
Healthy men [4]; GLP-2 1500 mcg s.c. 7 h after meal, vs placebo P = .006
  TRL apoB-48 peak increment: 2.1 ± 0.8
Healthy men [5]; [7]
  plasma TG area under the concentration curve in the first 3 hours (AUC0-3): 3.1 ± 0.4 mmol/L/h
  plasma TG peak concentration at 1 hour: 1.23 ± 0.20 mmol/L
Healthy men [5]; [8]
  TRL apoB-48 AUC0-3: 19.3 ± 5.0 mg/L/h
  TRL apoB-48 peak concentration 1 hour after administration: 9.5 ± 2.6 mg/L
Healthy men [5]; GLP-2 1500 μg s.c., n = 6, vs placebo P = .15
  TRL TG peak concentration at 1 hour: 0.79 ± 0.09 mmol/L
Healthy men [5]; GLP-2 1500 μg s.c., n = 6, vs placebo P = .24
  TRL TG AUC0-3: 1.9 ± 0.2 mmol/L/h
Healthy men [5]; GLP-2 1500 μg s.c., n = 6, vs placebo P = .5
  TRL apoB-100 mean concentration for the 10-hour kinetics study: 74.8 ± 7.4 mg/L
Healthy men [5]; GLP-2 1500 μg s.c., n = 6, vs placebo P = .95
  TRL apoB-100 AUC0-3: 216 ± 21.9 mg/L/h
Healthy men [5]; GLP-2 1500 μg s.c., pancreatic clamp, vs placebo P = .01
  mean plasma glucagon concentration: 143.3 ± 14.2 pg/mL
Healthy men [5]; GLP-2 1500 μg s.c., pancreatic clamp, vs placebo P = .049
  mean plasma glucose concentration: 8.7 ± 0.3 mmol/L
Healthy men [5]; during kinetic study
  plasma FFA concentration, GLP-2 vs placebo: no significant difference
  plasma insulin concentration, GLP-2 vs placebo: no significant difference

From PMC4316201 (Gastroenterology, 2014)
